Reference: publication PMC6605684 (The Journal of General Physiology, 2019)
Where “and” joins values, the source holds several entries; their conditions need not be identical. Identical values can stand only once. Entries after “also recorded” stand apart in the source; their conditions may differ.

Experiments:
D924E-CFTR = D924E-CFTR (Homo sapiens, UniProt P13569, D924E); test: Inside-out patch-clamp of CFTR currents in transfected CHO cells; type: cell-based
Procedure, shortened: (§1)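 CFTR construct and GFP plasmid cotransfected into CHO cells, held at 27°C for 2–6 d. Inside-out patches at room temperature, −30 mV, NMDG-Cl solutions at pH 7.4. Channels preactivated with 25 IU PKA plus 2 mM MgATP, then test compound (max 40 µM) applied in 2 mM ATP. ATP-subtracted steady-state currents normalized to the 3 µM response in the same patch. Hill fit with base 0 and maximum 1; EC50 ± SD of fit; 3–7 patches per point.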

S1149A-CFTR = S1149A-CFTR (Homo sapiens, UniProt P13569, S1149A); test: as above; type: cell-based
Procedure, shortened: as §1

T360A-CFTR = T360A-CFTR (Homo sapiens, UniProt P13569, T360A); test: as above; type: cell-based
Procedure, shortened: as §1

D993A-CFTR = D993A-CFTR (Homo sapiens, UniProt P13569, D993A); test: as above; type: cell-based
Procedure, shortened: as §1

F312A-CFTR = F312A-CFTR (Homo sapiens, UniProt P13569, F312A); test: Inside-out patch-clamp of CFTR currents in transfected CHO cells; type: cell-based; conditions: for ΔΔG: vs WT
Q237A-CFTR = Q237A-CFTR (Homo sapiens, UniProt P13569, Q237A); test: Inside-out patch-clamp of CFTR currents in transfected CHO cells; type: cell-based
Sequence of Q237A-CFTR (P13569 whole entry Q237A): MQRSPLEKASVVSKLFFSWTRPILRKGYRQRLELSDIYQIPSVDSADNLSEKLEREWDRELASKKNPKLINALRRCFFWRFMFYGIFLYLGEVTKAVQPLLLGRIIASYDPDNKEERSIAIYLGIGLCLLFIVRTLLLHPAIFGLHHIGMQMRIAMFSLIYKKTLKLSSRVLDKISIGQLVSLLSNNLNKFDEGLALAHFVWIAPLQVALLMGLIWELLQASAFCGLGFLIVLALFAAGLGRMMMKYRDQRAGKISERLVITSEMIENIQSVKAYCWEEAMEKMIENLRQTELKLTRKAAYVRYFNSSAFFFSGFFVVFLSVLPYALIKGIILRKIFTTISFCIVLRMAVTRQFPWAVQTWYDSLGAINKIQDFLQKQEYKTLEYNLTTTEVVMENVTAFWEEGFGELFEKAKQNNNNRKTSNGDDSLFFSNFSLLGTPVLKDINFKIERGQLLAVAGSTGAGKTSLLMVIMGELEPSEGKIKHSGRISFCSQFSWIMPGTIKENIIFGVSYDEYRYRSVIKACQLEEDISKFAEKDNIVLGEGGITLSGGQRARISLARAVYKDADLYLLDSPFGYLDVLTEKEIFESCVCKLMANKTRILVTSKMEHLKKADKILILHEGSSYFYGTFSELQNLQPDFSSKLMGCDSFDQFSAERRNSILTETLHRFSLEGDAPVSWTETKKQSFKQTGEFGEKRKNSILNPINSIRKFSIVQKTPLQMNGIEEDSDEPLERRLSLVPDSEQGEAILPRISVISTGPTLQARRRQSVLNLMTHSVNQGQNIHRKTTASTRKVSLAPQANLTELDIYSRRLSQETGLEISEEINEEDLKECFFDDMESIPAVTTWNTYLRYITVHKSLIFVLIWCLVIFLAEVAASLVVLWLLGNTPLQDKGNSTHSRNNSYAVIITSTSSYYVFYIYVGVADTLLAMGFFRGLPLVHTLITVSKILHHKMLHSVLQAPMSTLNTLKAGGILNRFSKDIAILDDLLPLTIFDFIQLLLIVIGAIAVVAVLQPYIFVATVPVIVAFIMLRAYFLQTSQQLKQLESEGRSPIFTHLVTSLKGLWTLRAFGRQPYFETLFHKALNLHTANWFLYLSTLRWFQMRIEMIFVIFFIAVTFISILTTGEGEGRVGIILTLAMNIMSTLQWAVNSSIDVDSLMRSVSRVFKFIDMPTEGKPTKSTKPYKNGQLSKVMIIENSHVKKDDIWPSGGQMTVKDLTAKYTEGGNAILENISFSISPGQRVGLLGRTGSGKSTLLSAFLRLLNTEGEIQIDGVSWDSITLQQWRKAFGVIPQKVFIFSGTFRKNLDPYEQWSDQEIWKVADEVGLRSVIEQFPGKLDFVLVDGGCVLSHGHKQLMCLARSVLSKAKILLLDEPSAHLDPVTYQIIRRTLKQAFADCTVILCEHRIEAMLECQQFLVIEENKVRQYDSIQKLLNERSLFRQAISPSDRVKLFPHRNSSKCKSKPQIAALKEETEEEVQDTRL
Procedure, shortened: as §1

WT-mCFTR = WT-mCFTR (Mus musculus, UniProt P26361); test: Inside-out patch-clamp of CFTR currents in transfected CHO cells; type: cell-based; conditions: 2 mM ATP
Procedure, shortened: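 Mouse CFTR expressed in CHO cells; inside-out patches. Phosphorylated channels opened by 2 mM ATP before the potentiator was applied (one potentiator at 200 nM). 5 µM CFTRinh-172 added at the end of each recording for baseline.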

N1138F/G551D-CFTR = N1138F/G551D-CFTR (Homo sapiens, UniProt P13569, G551D/N1138F); test: Inside-out patch-clamp of CFTR currents in transfected CHO cells; type: cell-based
Procedure, shortened: as §1

WT zCFTR (zWT) = WT zCFTR (zWT) (Danio rerio, UniProt Q1LX78); test: as above; type: cell-based, zebrafish; conditions: EC50 for GLPG1837, dose–response
Procedure, shortened: as §1

G551D-CFTR [1] = biological target: T1, G551D-CFTR (Homo sapiens, UniProt P13569, G551D); test: as above; type: cell-based
Procedure, shortened: as §1

Y304A-CFTR = Y304A-CFTR (Homo sapiens, UniProt P13569, Y304A); test: Inside-out patch-clamp of CFTR currents in transfected CHO cells; type: cell-based
Sequence of Y304A-CFTR (P13569 whole entry Y304A, the tested form may be a part): as the sequence (P13569 whole entry Q237A) above, with A237Q, Y304A counted along it
Procedure, shortened: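 Relaxation assay: PKA-preactivated channels in 2 mM ATP at −30 mV exposed to test compound through a fast three-barrel perfusion system (dead time ∼30 ms). Current decay after sudden removal of 3 µM compound fitted with a single exponential to give relaxation time constant τ.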

G551D-CFTR [2] = biological target: T1, G551D-CFTR; conditions: ref Yeh et al., 2017, cited from earlier work
S182A-CFTR = S182A-CFTR (Homo sapiens, UniProt P13569, S182A); test: Inside-out patch-clamp of CFTR currents in transfected CHO cells; type: cell-based
Sequence of S182A-CFTR (P13569 whole entry S182A): as the sequence (P13569 whole entry Q237A) above, with S182A, A237Q counted along it
Procedure, shortened: as §1

F304Y-mCFTR = F304Y-mCFTR (Mus musculus, UniProt P26361, F304Y); test: as above; type: cell-based
Procedure, shortened: as §1

D924N-CFTR = D924N-CFTR (Homo sapiens, UniProt P13569, D924N); test: as above; type: cell-based
Procedure, shortened: as §1

WT-CFTR = WT-CFTR (Homo sapiens, UniProt P13569); test: as above; type: cell-based
Procedure, shortened: as §1

[3] = CHO, read-out: Efficacy (% increase) of currents by GLPG1837

With `CC1(C)Cc2c(sc(NC(=O)c3ccn[nH]3)c2C(N)=O)C(C)(C)O1` [GLPG1837, N-(3-carbamoyl-5,5,7,7-tetramethyl-5,7-dihydro-4H-thieno[2,3-c]pyran-2-yl)-lH-pyrazole-5-carboxamide] the EC50 (D924E-CFTR) was 710 ± 70 nM, the Emax (D924E-CFTR; [3]) was 194 ± 8% and the ΔΔG (D924E-CFTR; GLPG1837, vs WT) was -0.595 kcal/mol. For the same compound, the EC50 (S1149A-CFTR) was 160 ± 30 nM, the Emax (S1149A-CFTR; [3]) was 139 ± 36% and the ΔΔG (S1149A-CFTR; GLPG1837, vs WT) was 0.287 kcal/mol. The EC50 (T360A-CFTR) was 120 ± 10 nM, the Emax (T360A-CFTR; [3]) was 120 ± 38% and the ΔΔG (T360A-CFTR; GLPG1837, vs WT) was 0.459 kcal/mol. The EC50 (D993A-CFTR) was 360 ± 40 nM, the Emax (D993A-CFTR; [3]) was 283 ± 47% and the ΔΔG (D993A-CFTR; GLPG1837, vs WT) was -0.194 kcal/mol. It also gave an Emax (F312A-CFTR; CHO, read-out: Efficacy (% increase) of currents by GLPG1837, 30 µM ATP) of 105 ± 12%, an EC50 (F312A-CFTR; EC50 for GLPG1837, 30 µM ATP (Po ∼0.35)) of 1300 ± 260 nM and an EC50 (F312A-CFTR; EC50 for GLPG1837, 2 mM ATP) of 400 ± 130 nM. For the same compound, the ΔΔG (F312A-CFTR; GLPG1837, 30 µM ATP) was -0.954 kcal/mol, the ΔΔG (F312A-CFTR; GLPG1837, 2 mM ATP) was -0.256 kcal/mol and the EC50 (Q237A-CFTR) was 920 ± 320 nM. The Emax (Q237A-CFTR; [3]) was 615%, the ΔΔG (Q237A-CFTR; GLPG1837, vs WT) was -0.748 kcal/mol and the “Potentiation of currents by GLPG1837” value (WT-mCFTR) was “does not potentiate”. For the same compound, the EC50 (N1138F/G551D-CFTR) was 160 ± 50 nM, the Emax (N1138F/G551D-CFTR; [3]) was 666 ± 131% and the ΔΔG (N1138F/G551D-CFTR; GLPG1837, vs G551D) was 1.55 kcal/mol. It also gave an EC50 (WT zCFTR (zWT)) of 3900 ± 1700 nM, an EC50 (G551D-CFTR [1]) of 2190 ± 330 nM and an EC50 (Y304A-CFTR) of over 3000 nM. For the same compound, the Emax (Y304A-CFTR; [3]) was over 80%, the ΔΔG (Y304A-CFTR; GLPG1837, vs WT) was under -1.45 kcal/mol and the “Relaxation time constant upon removal of GLPG1837” value (Y304A-CFTR; mean, n = 5) was 3.6 ± 1.0 s and < 5 s. For the same compound, the “Maximal fold increase of currents by GLPG1837 relative to WT-CFTR” value (G551D-CFTR [2]; greater than WT-CFTR) was 20 fold, the “Apparent affinity for GLPG1837 relative to WT-CFTR” value (G551D-CFTR [2]; lower than on WT-CFTR) was 10 fold and the EC50 (S182A-CFTR) was 220 ± 40 nM. It also gave an Emax (S182A-CFTR; [3]) of 138 ± 23%, a ΔΔG (S182A-CFTR; GLPG1837, vs WT) of 0.098 kcal/mol and an EC50 (F304Y-mCFTR) of 680 ± 180 nM. The “Potentiation of currents by GLPG1837” value (F304Y-mCFTR) was “restores the potentiating effects; also recorded: Potentiation”, the EC50 (D924N-CFTR) was 2290 ± 780 nM and the ΔΔG (D924N-CFTR; GLPG1837, vs WT) was -1.29 kcal/mol. The “Efficacy (% increase) of currents by GLPG1837” value (D924N-CFTR; maximal percent increase) was 464 ± 73%, the EC50 (WT-CFTR) was 260 ± 40 nM and the “Hill coefficient of the GLPG1837 effect” value (WT-CFTR) was “≈ 1”. The Emax (WT-CFTR; [3]) was 115% and the “Saturating concentration of GLPG1837” value (WT-CFTR; continuous presence of ATP) was 3 µM.
